Activity calls are given as the source filed them. The calls are words filed in the database; no cut-off is given here.
Key:
[1] = system: HCT-116; assay: Antiproliferative activity against human HCT116 cells after 72 hrs by MTT assay; assay type: functional, cell-based
In short: (§1)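 Cells kept in RPMI-1640 with 10% FBS at 37 °C, 5% CO2. Seeded at 5×10^3 cells/well and grown 24 h, then exposed 72 h at 37 °C to five concentrations (0.01, 0.1, 1, 10, 100 μM) in medium. MTT added for 4 h, formazan dissolved in DMSO, absorbance read at 490 nm. IC50 taken from a log plot of percent of control vs concentration; means ± SD of triplicate experiments.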

[2] = system: LoVo; assay: Antiproliferative activity against human LoVo cells after 72 hrs by MTT assay; assay type: functional, cell-based; in short: as §1
[3] = target: T1, Aurora kinase B (Homo sapiens, UniProt Q96GD4); assay: Inhibition of Aurora B (unknown origin) using kemptide as substrate after 30 mins by kinase-Glo luminescence method
T1 sequence (Q96GD4 whole entry): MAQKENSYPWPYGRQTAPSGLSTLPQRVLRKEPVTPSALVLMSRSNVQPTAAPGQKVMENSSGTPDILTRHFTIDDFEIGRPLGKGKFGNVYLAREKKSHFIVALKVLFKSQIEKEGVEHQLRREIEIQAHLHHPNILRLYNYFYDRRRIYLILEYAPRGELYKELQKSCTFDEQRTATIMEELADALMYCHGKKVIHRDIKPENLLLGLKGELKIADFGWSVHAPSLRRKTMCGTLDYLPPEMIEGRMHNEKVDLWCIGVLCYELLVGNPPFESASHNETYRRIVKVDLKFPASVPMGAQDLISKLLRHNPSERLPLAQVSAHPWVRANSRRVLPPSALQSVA
In short: (§2)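 Luminescent kinase assay. Reaction buffer: 40 mM Tris pH 7.4, 10 mM MgCl2, 1 mM DTT, 0.1 mg/ml BSA, 10 μM ATP, 0.2 μg/ml kinase, 100 μM Kemptide. Compounds tested at 0.1, 1, 10, 100 and 1000 nM (diluted in PBS). Reactions ran 30 min at 37 °C, signal read by Kinase-Glo luminescence, IC50 fitted from the curves.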

[4] = target: T2, Aurora kinase A (Homo sapiens, UniProt O14965); assay: Inhibition of Aurora A (unknown origin) using kemptide as substrate after 30 mins by kinase-Glo luminescence method; in short: as §2
T2 sequence (O14965 whole entry): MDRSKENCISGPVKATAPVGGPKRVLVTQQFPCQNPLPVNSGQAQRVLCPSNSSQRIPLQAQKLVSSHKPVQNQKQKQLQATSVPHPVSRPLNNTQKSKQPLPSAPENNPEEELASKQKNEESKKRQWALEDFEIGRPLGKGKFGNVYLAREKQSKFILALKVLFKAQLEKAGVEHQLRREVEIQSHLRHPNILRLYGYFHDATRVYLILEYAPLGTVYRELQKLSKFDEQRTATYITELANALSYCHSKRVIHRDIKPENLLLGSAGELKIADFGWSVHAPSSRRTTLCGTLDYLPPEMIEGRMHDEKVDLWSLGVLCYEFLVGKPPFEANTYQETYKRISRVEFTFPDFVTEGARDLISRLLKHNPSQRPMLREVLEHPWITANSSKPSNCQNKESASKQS

[5] = system: HeLa; assay: Antiproliferative activity against human HeLa cells after 72 hrs by MTT assay; assay type: functional, cell-based; in short: as §1
[6] = system: HepG2; assay: Antiproliferative activity against human HepG2 cells after 72 hrs by MTT assay; assay type: functional, cell-based; in short: as §1
[7] = system: A549; assay: Antiproliferative activity against human A549 cells after 72 hrs by MTT assay; assay type: functional, cell-based; in short: as §1
[8] = system: HeLa; assay: Downregulation of Cyclin-B1 protein level in human HeLa cells after 24 hrs by Western blot method; assay type: functional, cell-based
In short: (§3)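 HeLa cells treated 24 h at 0, 0.5, 2.0 or 5.0 μM, or with VX-680 at 5.0 μM. Lysed in Tris-HCl pH 7.5/NP-40/SDS buffer with protease inhibitors, 20–30 μg protein run on 12% SDS-PAGE, transferred to PVDF, probed overnight at 4 °C with anti-cyclinB1 and anti-cdc2. β-actin served as loading control. Values are mean ± SD.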

[9] = target: T1, Aurora kinase B; assay: Inhibition of Aurora B phosphorylation at Thr232 residue in human HeLa cells after 6 hrs by Western blot method; assay type: cell-based
In short: (§4)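 HeLa cells treated 6 h at 0, 0.5, 2.5 or 5.0 μM. Lysates (20–30 μg) resolved on 12% SDS-PAGE and blotted to PVDF. Probed overnight at 4 °C with antibodies to phospho-AurA Thr288, phospho-AurB Thr232 and total AurA/AurB. β-actin used as loading control. Values are mean ± SD versus control.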

[10] = system: HeLa; assay: Cell cycle arrest in human HeLa cells assessed as accumulation at S phase at 5 uM after 24 hrs by propidium iodide staining based FACS analysis (reference value: 24.72%); assay type: functional
[11] = system: HeLa; assay: Cell cycle arrest in human HeLa cells assessed as accumulation at G2/M phase after 24 hrs by propidium iodide staining based FACS analysis; assay type: functional
In short: (§5)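 HeLa cells exposed 24 h to 0, 0.5, 2.0 or 5.0 μM. (1–5)×10^5 cells harvested, washed twice in PBS, fixed overnight or longer in 75% ice-cold ethanol, then washed three times in PBS. DNA stained 15 min in darkness with 1% Triton X-100, 0.01% RNase, 0.05% PI. Phase distribution measured by flow cytometry.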

[12] = system: HeLa; assay: Cell cycle arrest in human HeLa cells assessed as accumulation at G2/M phase at 0.5 uM after 24 hrs by propidium iodide staining based FACS analysis (reference value: 9.63%); assay type: functional; in short: as §5
[13] = system: HeLa; assay: Cell cycle arrest in human HeLa cells assessed as accumulation at S phase at 0.5 uM after 24 hrs by propidium iodide staining based FACS analysis (reference value: 24.72%); assay type: functional; in short: as §5
[14] = system: HeLa; assay: Cell cycle arrest in human HeLa cells assessed as accumulation at G1 phase at 2 uM after 24 hrs by propidium iodide staining based FACS analysis (reference value: 65.66%); assay type: functional; in short: as §5
[15] = system: HeLa; assay: Cell cycle arrest in human HeLa cells assessed as accumulation at G1 phase at 0.5 uM after 24 hrs by propidium iodide staining based FACS analysis (reference value: 65.66%); assay type: functional; in short: as §5
[16] = system: HeLa; assay: Cell cycle arrest in human HeLa cells assessed as accumulation at G2/M phase at 2 uM after 24 hrs by propidium iodide staining based FACS analysis (reference value: 9.63%); assay type: functional; in short: as §5
[17] = target: T3, Aurora kinase A (Homo sapiens) (UniProt O14965); assay: Inhibition of Aurora A phosphorylation at Thr288 residue in human HeLa cells at 5 uM after 6 hrs by Western blot method; assay type: cell-based; in short: as §4
T3 sequence (whole entry): T2 sequence (O14965 whole entry)

[18] = target: T3, Aurora kinase A (Homo sapiens); assay: Inhibition of Aurora A phosphorylation at Thr288 residue in human HeLa cells after 6 hrs by Western blot method; assay type: cell-based; in short: as §4
[19] = system: HeLa; assay: Cell cycle arrest in human HeLa cells assessed as accumulation at S phase at 2 uM after 24 hrs by propidium iodide staining based FACS analysis (reference value: 24.72%); assay type: functional; in short: as §5
[20] = system: HeLa; assay: Cell cycle arrest in human HeLa cells assessed as accumulation at G2/M phase at 5 uM after 24 hrs by propidium iodide staining based FACS analysis (reference value: 9.63%); assay type: functional
[21] = system: HeLa; assay: Downregulation of Cdc2 protein level in human HeLa cells after 24 hrs by Western blot method; assay type: functional, cell-based; in short: as §3
[22] = system: HeLa; assay: Cell cycle arrest in human HeLa cells assessed as accumulation at G1 phase at 5 uM after 24 hrs by propidium iodide staining based FACS analysis (reference value: 65.66%); assay type: functional
[23] = target: T1, Aurora kinase B; assay: Inhibition of Aurora B phosphorylation at Thr232 residue in human HeLa cells at 5 uM after 6 hrs by Western blot method; assay type: cell-based; in short: as §4

| SMILES | IC50 ([1]; Homo sapiens, HCT-116, 72 h) [µM] | IC50 ([2]; Homo sapiens, LoVo, 72 h) [µM] | IC50 ([5]; Homo sapiens, HeLa, 72 h) [µM] | IC50 ([6]; Homo sapiens, HepG2, 72 h) [µM] | IC50 ([7]; Homo sapiens, A549, 72 h) [µM] | also measured |
| --- | --- | --- | --- | --- | --- | --- |
| Cc1noc(C)c1-c1nn(Cc2ccc(C(=O)N3CCOCC3)cc2)c(=O)c2ccccc12 | > 100 | 84.4 | > 100 | > 100 | > 100 | – |
| Cc1noc(C)c1-c1nn(Cc2ccc(C(=O)NC3CC(C)(C)N([O])C(C)(C)C3)cc2)c(=O)c2ccccc12 | – | – | – | – | – | IC50 ([1]; hct-116): 36.8 µM; IC50 ([2]; lovo): 41.2 µM; IC50 ([5]; hela): 83.5 µM; IC50 ([6]; hepg2): 85.1 µM; IC50 ([7]; a549): 84.3 µM |
| Cc1noc(C)c1-c1nn(Cc2ccc(C(=O)NC3CCCC3)cc2)c(=O)c2ccccc12 | > 100 | > 100 | > 100 | > 100 | > 100 | – |
| O=C(Nc1ccccc1Cl)c1ccc(Nc2nn(Cc3ccc(C(=O)NC4CCCCC4)cc3)c(=O)c3ccccc23)cc1 | > 100 | 79.5 | 87.3 | 82.4 | > 100 | – |
| CN1CCC(NC(=O)c2ccc(Cn3nc(-c4cnn(C)c4)c4ccccc4c3=O)cc2)CC1 | 69.5 | 83.3 | 28.5 | 47.3 | 54.3 | IC50 [3]: 0.105 µM; IC50 [4]: 0.183 µM |
| Cc1noc(C)c1-c1nn(Cc2ccc(C(=O)NC3CCCCC3)cc2)c(=O)c2ccccc12 | > 100 | 82.2 | > 100 | > 100 | > 100 | – |
| Cc1noc(C)c1-c1nn(Cc2ccc(C(=O)NC3CC3)cc2)c(=O)c2ccccc12 | > 100 | > 100 | > 100 | > 100 | > 100 | – |
| Cc1noc(C)c1-c1nn(Cc2ccc(C(=O)N3CCCCC3)cc2)c(=O)c2ccccc12 | > 100 | > 100 | > 100 | 97.3 | 86.2 | – |
| Cc1noc(C)c1-c1nn(Cc2ccc(C(=O)NC3CCN(C)CC3)cc2)c(=O)c2ccccc12 | 84.9 | > 100 | > 100 | > 100 | > 100 | – |
| Cn1cc(-c2nn(Cc3ccc(C(=O)N4CCCCC4)cc3)c(=O)c3ccccc23)cn1 | 73.9 | 77.1 | 65.5 | 73.1 | 67.4 | – |
| Cn1cc(-c2nn(Cc3ccc(C(=O)NC4CC(C)(C)N([O])C(C)(C)C4)cc3)c(=O)c3ccccc23)cn1 | 50.5 | 50.1 | 27.7 | 27.4 | 37.3 | IC50 [3]: 0.134 µM; IC50 [4]: 0.168 µM |
| Cn1cc(-c2nn(Cc3ccc(C(=O)N4CCOCC4)cc3)c(=O)c3ccccc23)cn1 | > 100 | 52.3 | > 100 | > 100 | 73.3 | – |

The next lines start with results.

| IC50 ([1]; Homo sapiens, HCT-116, 72 h) [µM] | IC50 ([2]; Homo sapiens, LoVo, 72 h) [µM] | IC50 ([5]; Homo sapiens, HeLa, 72 h) [µM] | IC50 ([6]; Homo sapiens, HepG2, 72 h) [µM] | IC50 ([7]; Homo sapiens, A549, 72 h) [µM] | SMILES | also measured |
| --- | --- | --- | --- | --- | --- | --- |
| 14.3 | 23.7 | 16.7 | 84.3 | 32.3 | Cn1cc(-c2nn(Cc3ccc(C(=O)NC4CCCC4)cc3)c(=O)c3ccccc23)cn1 | IC50 [3]: 0.265 µM; IC50 [4]: 0.583 µM |
| 5.4 | 5.3 | 3.2 | 8.3 | 6.8 | Cn1cc(Nc2nn(Cc3ccc(C(=O)NC4CCCCC4)cc3)c(=O)c3ccccc23)cn1 | IC50 [3]: 0.132 µM; IC50 [4]: 0.145 µM |
| 3.8 | 2.6 | 2.2 | 4.6 | 3.3 | Cn1cc(-c2nn(Cc3ccc(C(=O)NC4CCCCC4)cc3)c(=O)c3ccccc23)cn1 | Activity [8]: Dose-dependent effect; inhibition [9]: Dose-dependent effect; Activity [10]: 5.48%; Activity [11]: Dose-dependent effect; Activity [12]: 34.66%; Activity [13]: 30.47%; Activity [14]: 5.98%; Activity [15]: 34.87%; Activity [16]: 81.19%; IC50 [3]: 0.08 µM; inhibition [17]: Active; inhibition [18]: Dose-dependent effect; IC50 [4]: 0.118 µM; Activity [19]: 12.83%; Activity [20]: 87.17%; Activity [21]: Dose-dependent effect; Activity [22]: 7.34%; inhibition [23]: Active |
| 20.1 | 48.2 | 40 | > 100 | 51.2 | Cn1cc(-c2nn(Cc3ccc(C(=O)NC4CC4)cc3)c(=O)c3ccccc23)cn1 | – |
| 22.7 | 22.2 | 6.3 | 11.3 | 42.6 | Cc1cc(Nc2nn(Cc3ccccc3)c(=O)c3ccccc23)n[nH]1 | – |
| 48.2 | 54.5 | 23.2 | 40.4 | 64.3 | O=C(NC1CCCCC1)c1ccc(Cn2nc(Nc3ccc(C(=O)N4CCOCC4)cc3)c3ccccc3c2=O)cc1 | – |

Reference: ChEMBL document CHEMBL4219251, “Synthesis and biological evaluation of 2,4-disubstituted phthalazinones as Aurora kinase inhibitors” (Bioorg Med Chem, 2018)
